In ChEMBL document CHEMBL1140227, “Histone deacetylase inhibitors through click chemistry” (J Med Chem, 2008):

What was measured:
Type in all cases: functional
SF-295 = test: Growth inhibition of human SF295 cells at 10 uM relative to control; conditions: values are per cent of control
Outline: (§1)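 Single-dose preliminary screen in the NCI human cancer cell line panel, run by the NIH. Percent inhibition of cell line growth was calculated by comparison with untreated samples.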

IGROV-1 = test: Growth inhibition of human IGROV1 cells at 10 uM relative to control; conditions: values are per cent of control; outline: as §1
SW-620 = test: Growth inhibition of human SW620 cells at 10 uM relative to control; conditions: values are per cent of control
Outline: (§2)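 Single-dose NCI human tumour cell line screen, run by the NIH. Percent inhibition of cell line growth was calculated by comparison with untreated samples.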

NCI-H460 = test: Growth inhibition of human NCI-H460 cells at 10 uM relative to control; conditions: values are per cent of control; outline: as §1
NCI-H226 = test: Growth inhibition of human NCI-H226 cells at 10 uM relative to control; conditions: values are per cent of control; outline: as §1
HT-29 = test: Growth inhibition of human HT-29 cells at 10 uM relative to control; conditions: values are per cent of control; outline: as §1
HOP-62 = test: Growth inhibition of human HOP62 cells at 10 uM relative to control; conditions: values are per cent of control; outline: as §1
SNB-75 = test: Growth inhibition of human SNB75 cells at 10 uM relative to control; conditions: values are per cent of control; outline: as §2
MDA-MB-468 = test: Growth inhibition of human MDA-MB-468 cells at 10 uM relative to control; conditions: values are per cent of control; outline: as §1
KM12 = test: Growth inhibition of human KM12 cells at 10 uM relative to control; conditions: values are per cent of control; outline: as §1
OVCAR-5 = test: Growth inhibition of human OVCAR5 cells at 10 uM relative to control; conditions: values are per cent of control; outline: as §1
NCI/ADR-RES = test: Growth inhibition of human NCI/ADR-RES cells at 10 uM relative to control; conditions: values are per cent of control; outline: as §1
SK-OV-3 = test: Growth inhibition of human SKOV3 cells at 10 uM relative to control; conditions: values are per cent of control; outline: as §1
UACC-62 = test: Growth inhibition of human UACC62 cells at 10 uM relative to control; conditions: values are per cent of control; outline: as §2
[1] = Growth inhibition of human Hs 578T cells at 10 uM relative to control; conditions: values are per cent of control; outline: as §1
T47D = test: Growth inhibition of human T47D cells at 10 uM relative to control; conditions: values are per cent of control; outline: as §2
CCRF-CEM = test: Growth inhibition of human CCRF-CEM cells at 10 uM relative to control; conditions: values are per cent of control; outline: as §1
UO-31 = test: Growth inhibition of human UO31 cells at 10 uM relative to control; conditions: values are per cent of control; outline: as §2
MOLT-4 = test: Growth inhibition of human MOLT4 cells at 10 uM relative to control; conditions: values are per cent of control; outline: as §1
TK-10 = test: Growth inhibition of human TK10 cells at 10 uM relative to control; conditions: values are per cent of control; outline: as §2
SF-268 = test: Growth inhibition of human SF268 cells at 10 uM relative to control; conditions: values are per cent of control; outline: as §1
NCI-H522 = test: Growth inhibition of human NCI-H522 cells at 10 uM relative to control; conditions: values are per cent of control; outline: as §1
DU-145 = test: Growth inhibition of human DU145 cells at 10 uM relative to control; conditions: values are per cent of control; outline: as §1
HCC 2998 = test: Growth inhibition of human HCC2998 cells at 10 uM relative to control; conditions: values are per cent of control; outline: as §1
SNB-19 = test: Growth inhibition of human SNB19 cells at 10 uM relative to control; conditions: values are per cent of control; outline: as §1
OVCAR-3 = test: Growth inhibition of human OVCAR-3 cells at 10 uM relative to control; conditions: values are per cent of control; outline: as §1
NCI-H322M = test: Growth inhibition of human NCI-H322M cells at 10 uM relative to control; conditions: values are per cent of control; outline: as §1
SF-539 = test: Growth inhibition of human SF539 cells at 10 uM relative to control; conditions: values are per cent of control; outline: as §1
M14 = test: Growth inhibition of human M14 cells at 10 uM relative to control; conditions: values are per cent of control; outline: as §1
[2] = Growth inhibition of human RPMI8266 cells at 10 uM relative to control; conditions: values are per cent of control; outline: as §1
SK-MEL-5 = test: Growth inhibition of human SK-MEL-5 cells at 10 uM relative to control; conditions: values are per cent of control; outline: as §1
UACC-257 = test: Growth inhibition of human UACC257 cells at 10 uM relative to control; conditions: values are per cent of control; outline: as §2
OVCAR-4 = test: Growth inhibition of human OVCAR4 cells at 10 uM relative to control; conditions: values are per cent of control; outline: as §1
HL-60(TB) = test: Growth inhibition of human HL-60(TB) cells at 10 uM relative to control; conditions: read-out: INH
Outline: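 Single-dose cell line screen run by the NCI (NIH) in its human cancer cell line panel, which includes the leukemia line HL-60(TB). Percent growth inhibition was calculated by comparison with untreated samples.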

BT-549 = test: Growth inhibition of human BT549 cells at 10 uM relative to control; conditions: values are per cent of control; outline: as §1
U-251 = test: Growth inhibition of human U251 cells at 10 uM relative to control; conditions: values are per cent of control; outline: as §2
OVCAR-8 = test: Growth inhibition of human OVCAR8 cells at 10 uM relative to control; conditions: values are per cent of control; outline: as §1
Malme-3M = test: Growth inhibition of human MALME-3M cells at 10 uM relative to control; conditions: values are per cent of control; outline: as §1
cells = conditions: Homo sapiens, Cancer cell lines
A549 = test: Growth inhibition of human A549 cells at 10 uM relative to control; conditions: values are per cent of control; outline: as §1
MDA-MB-231 = test: Growth inhibition of human MDA-MB-231 cells at 10 uM relative to control; conditions: values are per cent of control; outline: as §1
HCT-116 = test: Growth inhibition of human HCT116 cells at 10 uM relative to control; conditions: values are per cent of control; outline: as §1
PC-3 = test: Growth inhibition of human PC3 cells at 10 uM relative to control; conditions: values are per cent of control; outline: as §1
786-0 = test: Growth inhibition of human 786-0 cells at 10 uM relative to control; conditions: values are per cent of control; outline: as §1
MCF7 = test: Growth inhibition of human MCF7 cells at 10 uM relative to control; conditions: values are per cent of control; outline: as §1
K562 = test: Growth inhibition of human K562 cells at 10 uM relative to control; conditions: values are per cent of control; outline: as §1
SK-MEL-2 = test: Growth inhibition of human SK-MEL-2 cells at 10 uM relative to control; conditions: values are per cent of control; outline: as §1
ACHN = test: Growth inhibition of human ACHN cells at 10 uM relative to control; conditions: values are per cent of control; outline: as §1
NCI-H23 = test: Growth inhibition of human NCI-H23 cells at 10 uM relative to control; conditions: values are per cent of control; outline: as §1
HCT-15 = test: Growth inhibition of human HCT15 cells at 10 uM relative to control; conditions: values are per cent of control; outline: as §1
A498 = test: Growth inhibition of human A498 cells at 10 uM relative to control; conditions: values are per cent of control; outline: as §1
COLO 205 = test: Growth inhibition of human COLO205 cells at 10 uM relative to control; conditions: values are per cent of control; outline: as §1
SN12C = test: Growth inhibition of human SN12C cells at 10 uM relative to control; conditions: values are per cent of control; outline: as §1
EKVX = test: Growth inhibition of human EKVX cells at 10 uM relative to control; conditions: values are per cent of control; outline: as §1
MDA-MB-435 = test: Growth inhibition of human MDA-MB-435 cells at 10 uM relative to control; conditions: values are per cent of control; outline: as §1

O=C(Cn1cc(C(=O)NO)nn1)c1ccccc1
growth, % of control at 10 µM (SF-295): 126% | growth, % of control at 10 µM (IGROV-1): 100% | growth, % of control at 10 µM (SW-620): 94.8% | growth, % of control at 10 µM (NCI-H460): 120% | growth, % of control at 10 µM (NCI-H226): 87.6% | growth, % of control at 10 µM (HT-29): 115% | growth, % of control at 10 µM (HOP-62): 118% | growth, % of control at 10 µM (SNB-75): 117% | growth, % of control at 10 µM (MDA-MB-468): 110% | growth, % of control at 10 µM (KM12): 108% | growth, % of control at 10 µM (OVCAR-5): 84.1% | growth, % of control at 10 µM (NCI/ADR-RES): 91.3% | growth, % of control at 10 µM (SK-OV-3): 109% | growth, % of control at 10 µM (UACC-62): 93.3% | growth, % of control at 10 µM [1]: 90% | growth, % of control at 10 µM (T47D): 102% | growth, % of control at 10 µM (CCRF-CEM): 92.1% | growth, % of control at 10 µM (UO-31): 84.7% | growth, % of control at 10 µM (MOLT-4): 110% | growth, % of control at 10 µM (TK-10): 113% | growth, % of control at 10 µM (SF-268): 104% | growth, % of control at 10 µM (NCI-H522): 99.2% | growth, % of control at 10 µM (DU-145): 135% | growth, % of control at 10 µM (HCC 2998): 107% | growth, % of control at 10 µM (SNB-19): 95.9% | growth, % of control at 10 µM (OVCAR-3): 146% | growth, % of control at 10 µM (NCI-H322M): 95.9% | growth, % of control at 10 µM (SF-539): 118% | growth, % of control at 10 µM (M14): 94.1% | growth, % of control at 10 µM [2]: 79.8% | growth, % of control at 10 µM (SK-MEL-5): 111% | growth, % of control at 10 µM (UACC-257): 112% | growth, % of control at 10 µM (OVCAR-4): 112% | growth, % of control at 10 µM (HL-60(TB)): 136% | growth, % of control at 10 µM (BT-549): 108% | growth, % of control at 10 µM (U-251): 96.9% | growth, % of control at 10 µM (OVCAR-8): 96.2% | growth, % of control at 10 µM (Malme-3M): 107% | inhibition at 10 µM (cells): > 95% | growth, % of control at 10 µM (A549): 103% | growth, % of control at 10 µM (MDA-MB-231): 101% | growth, % of control at 10 µM (HCT-116): 97.3% | growth, % of control at 10 µM (PC-3): 82.1% | growth, % of control at 10 µM (786-0): 105% | growth, % of control at 10 µM (MCF7): 112% | growth, % of control at 10 µM (K562): 85.1% | growth, % of control at 10 µM (SK-MEL-2): -26.8% | growth, % of control at 10 µM (ACHN): 99.2% | growth, % of control at 10 µM (NCI-H23): 110% | growth, % of control at 10 µM (HCT-15): 108% | growth, % of control at 10 µM (A498): 67.6% | growth, % of control at 10 µM (COLO 205): 123% | growth, % of control at 10 µM (SN12C): 97.7% | growth, % of control at 10 µM (EKVX): 108% | growth, % of control at 10 µM (MDA-MB-435): 106%
